Measured values reported in ChEMBL document CHEMBL3045526, “Tailoring the structure of aminobisphosphonates to target plant P5C reductase” (J Agric Food Chem, 2008).

The compounds below were run against T1, Pyrroline-5-carboxylate reductase (Arabidopsis thaliana, UniProt P54904) (assay: Inhibition of Arabidopsis thaliana P5C assessed as reduction in NADH oxidation incubated at 35 degC up to 10 min).
T1 sequence (P54904 whole entry): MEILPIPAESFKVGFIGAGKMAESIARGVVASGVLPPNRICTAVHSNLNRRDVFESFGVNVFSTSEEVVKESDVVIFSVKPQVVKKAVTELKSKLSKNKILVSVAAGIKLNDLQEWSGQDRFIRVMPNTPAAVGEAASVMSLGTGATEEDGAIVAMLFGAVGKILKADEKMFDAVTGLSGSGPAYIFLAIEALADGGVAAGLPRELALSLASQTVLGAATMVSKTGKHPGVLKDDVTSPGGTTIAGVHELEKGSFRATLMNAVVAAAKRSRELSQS
Outline: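 P5C reductase partially purified from stationary-phase A. thaliana cultured cells. Forward reaction run in 100 mM Tris-HCl pH 8.0, 0.1 mM MgCl2, 2 mM DL-P5C, 0.25 mM NADH, with 0.15–0.20 nkat enzyme. A340 followed at 35 °C for up to 10 min against P5C-free blanks. Inhibitor final 5 µM–5 mM (pH 7.5–8.0), triplicate. IC50 by linear regression of % activity vs log concentration.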
In the case of O=P(O)(O)C(O)c1cccc(Cl)c1Cl (racemic) [(2,3-DICHLOROPHENYL)(HYDROXY)METHYLPHOSPHONIC ACID], the IC50 is reported as 4.9 mM. O=P(O)(O)C(O)c1ccc(Cl)cc1Cl (racemic) [(2,4-DICHLOROPHENYL)(HYDROXY)METHYLPHOSPHONIC ACID] showed an IC50 of 5.8 mM. Work on O=P(O)(O)C(O)c1c(Cl)cccc1Cl (racemic) [(2,6-DICHLOROPHENYL)(HYDROXY)METHYLPHOSPHONIC ACID] yielded an IC50 of 8.1 mM. With O=P(O)(O)C(O)c1ccccc1Cl (racemic) [(2-CHLOROPHENYL)(HYDROXY)METHYLPHOSPHONIC ACID] the IC50 was 7.1 mM. With O=P(O)(O)C(O)c1ccc(Cl)c(Cl)c1 (racemic) [(3,4-DICHLOROPHENYL)(HYDROXY)METHYLPHOSPHONIC ACID] the IC50 was 1.4 mM. O=P(O)(O)C(O)c1cccc(Cl)c1 (racemic) [(3-CHLOROPHENYL)(HYDROXY)METHYLPHOSPHONIC ACID] was tested, and the IC50 was 5.1 mM. For O=P(O)(O)C(O)c1ccc(Cl)cc1 (racemic) [(4-CHLOROPHENYL)(HYDROXY)METHYLPHOSPHONIC ACID], the IC50 was 45.5 mM. NC(c1cccc(Cl)c1Cl)P(=O)(O)O (racemic) [AMINO(2,3-DICHLOROPHENYL)METHYLPHOSPHONIC ACID] was tested, and the IC50 was 4.6 mM. Work on COc1cccc(C(N)P(=O)(O)O)c1OC (racemic) [AMINO(2,3-DIMETHOXYPHENYL)METHYLPHOSPHONIC ACID] yielded an IC50 of 16 mM. Work on NC(c1ccc(Cl)cc1Cl)P(=O)(O)O (racemic) [AMINO(2,4-DICHLOROPHENYL)METHYLPHOSPHONIC ACID] yielded an IC50 of 8.2 mM. Compound NC(c1ccccc1Br)P(=O)(O)O (racemic) [AMINO(2-BROMOPHENYL)METHYLPHOSPHONIC ACID] has an IC50 of 63 mM. With NC(c1ccccc1Cl)P(=O)(O)O (racemic) [AMINO(2-CHLOROPHENYL)METHYLPHOSPHONIC ACID] the IC50 was 10.6 mM. Work on NC(c1ccccc1F)P(=O)(O)O (racemic) [AMINO(2-FLUOROPHENYL)METHYLPHOSPHONIC ACID] yielded an IC50 of 6.6 mM. In the case of NC(c1cccc(Cl)c1)P(=O)(O)O (racemic) [AMINO(3-CHLOROPHENYL)METHYLPHOSPHONIC ACID], the IC50 is reported as 35.6 mM. O=P(O)(O)C(Nc1cccc(Cl)c1Cl)P(=O)(O)O [2,3-DICHLOROPHENYLAMINOMETHYLENEBISPHOSPHONIC ACID] showed an IC50 of 0.102 mM. With O=P(O)(O)C(Nc1ccc(Cl)cc1Cl)P(=O)(O)O [2,4-DICHLOROPHENYLAMINOMETHYLENEBISPHOSPHONIC ACID] the IC50 was 0.5 mM. With O=P(O)(O)C(Nc1cc(Cl)ccc1Cl)P(=O)(O)O [2,5-DICHLOROPHENYLAMINOMETHYLENEBISPHOSPHONIC ACID] the IC50 was 0.73 mM. With O=P(O)(O)C(Nc1c(Cl)cccc1Cl)P(=O)(O)O [2,6-DICHLOROPHENYLAMINOMETHYLENEBISPHOSPHONIC ACID] the IC50 was 0.112 mM. Work on O=P(O)(O)C(Nc1ccc(Cl)c(Cl)c1)P(=O)(O)O [3,4-DICHLOROPHENYLAMINOMETHYLENEBISPHOSPHONIC ACID] yielded an IC50 of 0.268 mM. O=P(O)(O)C(Nc1cc(Cl)cc(Cl)c1)P(=O)(O)O [(3,5-DICHLOROPHENYLAMINO)METHYLENEDIPHOSPHONIC ACID] gave an IC50 of 0.077 mM. In the case of O=P(O)(O)C(Nc1ccc(Cl)cc1)P(=O)(O)O [(4-CHLOROPHENYLAMINO)METHYLENEDIPHOSPHONIC ACID], the IC50 is reported as 0.86 mM.
